From ChEMBL document CHEMBL1124174, “Substituted benzamides. 1. Potential nondopaminergic antagonists of chemotherapy-induced nausea and emesis” (J Med Chem, 1988)
pIC50: −log10 of the molar value. Values joined by “and” are separate entries in the source; they are usually repeats but may differ in a detail not shown here. Equal values may be shown once.

Tests used:
[1] = molecular target: D(2) dopamine receptor (Canis lupus familiaris) (UniProt Q9GJU1); experiment: In vivo antagonism activity against dopamine D2 receptor was measured as emesis in dog when administered subcutaneously; assay type: functional, organism-based
D(2) dopamine receptor = D(2) dopamine receptor (Rattus norvegicus, UniProt P61169); experiment: In vitro antagonistic activity against Dopamine receptor D2 was evaluated for the inhibition of [3H]spiperone binding
In short: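 Rat striatal membranes were prepared by differential centrifugation in 50 mM Tris pH 7.4 at 4 °C. Membrane protein (10 mg) was incubated 15 min at 37 °C with 0.1 nM [3H]spiperone and varying competitor concentrations. Buffer: 50 mM Tris HCl pH 7.5, 0.1% ascorbic acid, pargyline, 120 mM NaCl, 5 mM KCl, 2 mM CaCl2, 1 mM MgCl2. (+)-Butaclamol defined nonspecific binding. Bound ligand was collected by filtration and scintillation counted. IC50 by log-logit regression.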

Canis familiaris [2] = experiment: In vivo antagonism of cisplatin-induced emesis in dog measured as emetic episodes, twice the dose of 6 mg/kg in 2 dogs; assay type: functional, Canis lupus familiaris
In short: (§1)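 Nonfasted mature male or female beagles were dosed sc twice, 30 min before and 120 min after cisplatin (3 mg/kg iv; 3 mg/mL in warm 0.9% saline, used immediately). Emesis was observed up to 5 h; events within 2 min counted as one episode. Results were given as mean emetic episodes and % protection versus a dynamic control (historical and concurrent saline means pooled). t test versus saline.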

Canis familiaris [3] = experiment: In vivo antagonism of cisplatin-induced emesis in dog measured as emetic episodes, twice the dose of 1 mg/kg in 2 dogs; assay type: functional, Canis lupus familiaris; in short: as §1
Canis familiaris [4] = experiment: In vivo antagonism of cisplatin-induced emesis in dog measured as percentage protection for twice the dose of 1 mg/kg in 2 dogs; assay type: functional, Canis lupus familiaris; in short: as §1
Canis familiaris [5] = experiment: In vivo antagonism of cisplatin-induced emesis in dog measured as percentage protection for twice the dose of 6 mg/kg in 2 dogs; assay type: functional, Canis lupus familiaris; in short: as §1
Mustela putorius furo [6] = experiment: In vivo antagonism of cisplatin-induced emesis in ferret measured as percentage protection for twice the dose of 0.3 mg/kg and in 3 ferrets; assay type: functional
In short: (§2)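 Nonfasted castrated male Fitch ferrets (1–1.5 kg) had jugular catheters implanted ≥48 h earlier under anesthesia. Compounds or saline were given iv twice, 5 min before and 90 min after cisplatin (12 mg/kg iv; 12 mg/mL in warm 0.9% saline). Emesis was observed up to 4 h; events within 1 min counted as one episode. Results were given as mean emetic episodes and % protection versus a pooled historical/concurrent control. t test versus saline.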

Mustela putorius furo [7] = experiment: In vivo antagonism of cisplatin-induced emesis in ferret measured as emetic episodes, twice the dose of 3 mg/kg and in 3 ferrets; assay type: functional; in short: as §2
Mustela putorius furo [8] = experiment: In vivo antagonism of cisplatin-induced emesis in ferret measured as emetic episodes, twice the dose of 0.3 mg/kg and in 3 ferrets; assay type: functional; in short: as §2
Mustela putorius furo [9] = experiment: In vivo antagonism of cisplatin-induced emesis in ferret measured as emetic episodes, twice the dose of 1 mg/kg and in 3 ferrets; assay type: functional; in short: as §2
Mustela putorius furo [10] = experiment: In vivo antagonism of cisplatin-induced emesis in ferret measured as percentage protection for twice the dose of 1 mg/kg and in 3 ferrets; assay type: functional; in short: as §2
Mustela putorius furo [11] = experiment: In vivo antagonism of cisplatin-induced emesis in ferret measured as percentage protection for twice the dose of 3 mg/kg and in 3 ferrets; assay type: functional; in short: as §2
[12] = molecular target: D(2) dopamine receptor (Rattus norvegicus) (UniProt P61169); experiment: In vivo antagonism activity against D2 receptor was measured as stereotypy in rat when administered subcutaneously; assay type: functional, organism-based
In short: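 Male Long Evans rats (275 g) were dosed sc in dilute aqueous HCl (pH 4.5-5.5) 30 min before apomorphine (1 mg/kg sc).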

[13] = molecular target: D(2) dopamine receptor (Rattus norvegicus) (UniProt P61169); experiment: In vivo antagonistic activity against dopamine D2 receptor was measured as catalepsy in rat when administered subcutaneously; assay type: functional, organism-based
In short: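 Male Long Evans rats (275 g) received graded sc doses in dilute aqueous HCl (pH 4.5-5.5). They were observed 180 min for catalepsy, scored when the animal stayed stationary ≥15 s on a four-cork template.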

Canis familiaris [14] = experiment: In vivo antagonism of cisplatin-induced emesis in dog measured as percentage protection for twice the dose of 0.3 mg/kg in 2 dogs; assay type: functional, Canis lupus familiaris; in short: as §1
Canis familiaris [15] = experiment: In vivo antagonism of cisplatin-induced emesis in dog measured as emetic episodes, twice the dose of 0.3 mg/kg in 2 dogs; assay type: functional, Canis lupus familiaris; in short: as §1
Canis familiaris [16] = experiment: In vivo antagonism of cisplatin-induced emesis in dog measured as emetic episodes, twice the dose of 3 mg/kg in 2 dogs; assay type: functional, Canis lupus familiaris; in short: as §1
Canis familiaris [17] = experiment: In vivo antagonism of cisplatin-induced emesis in dog measured as percentage protection for twice the dose of 3 mg/kg in 2 dogs; assay type: functional, Canis lupus familiaris; in short: as §1

Sequence of D(2) dopamine receptor (Canis lupus familiaris) (Q9GJU1 whole entry): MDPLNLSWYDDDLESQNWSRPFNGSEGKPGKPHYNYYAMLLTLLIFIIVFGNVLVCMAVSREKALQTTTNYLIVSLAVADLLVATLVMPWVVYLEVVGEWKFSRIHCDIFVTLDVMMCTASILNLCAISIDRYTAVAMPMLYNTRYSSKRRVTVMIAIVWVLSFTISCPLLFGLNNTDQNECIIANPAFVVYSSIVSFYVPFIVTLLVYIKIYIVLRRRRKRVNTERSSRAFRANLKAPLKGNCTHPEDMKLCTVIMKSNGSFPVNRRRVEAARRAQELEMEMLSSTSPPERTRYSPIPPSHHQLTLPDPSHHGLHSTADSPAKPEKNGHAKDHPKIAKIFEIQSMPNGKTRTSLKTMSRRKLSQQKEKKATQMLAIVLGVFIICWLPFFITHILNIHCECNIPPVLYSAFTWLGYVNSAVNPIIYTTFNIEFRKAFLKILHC
Sequence of D(2) dopamine receptor (Rattus norvegicus) (P61169 whole entry): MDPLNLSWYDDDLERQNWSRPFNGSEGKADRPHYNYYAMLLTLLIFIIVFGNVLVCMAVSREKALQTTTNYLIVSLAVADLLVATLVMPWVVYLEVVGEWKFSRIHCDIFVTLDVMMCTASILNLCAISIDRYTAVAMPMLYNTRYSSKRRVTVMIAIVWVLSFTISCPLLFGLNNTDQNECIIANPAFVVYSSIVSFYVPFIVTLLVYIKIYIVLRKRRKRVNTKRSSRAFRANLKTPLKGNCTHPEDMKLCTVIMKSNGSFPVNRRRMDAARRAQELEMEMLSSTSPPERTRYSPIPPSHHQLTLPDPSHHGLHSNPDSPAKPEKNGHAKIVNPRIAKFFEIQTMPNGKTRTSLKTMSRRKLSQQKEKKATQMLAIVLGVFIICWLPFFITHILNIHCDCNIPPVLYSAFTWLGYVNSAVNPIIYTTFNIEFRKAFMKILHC
Sequence of D(2) dopamine receptor (P61169 whole entry): as above

Row | SMILES | pIC50 (D(2) dopamine receptor) | ED50 [12] [mg/kg] | ED50 [1] [mg/kg] | Emetic episodes (Canis familiaris [3]) | Protection (Canis familiaris [4]) [%] | Protection (Mustela putorius furo [6]) [%] | Emetic episodes (Mustela putorius furo [7]) | Emetic episodes (Mustela putorius furo [8]) | Emetic episodes (Mustela putorius furo [9]) | Protection (Mustela putorius furo [10]) [%] | Protection (Mustela putorius furo [11]) [%] | ED50 [13] [mg/kg] | Protection (Canis familiaris [14]) [%] | Emetic episodes (Canis familiaris [15]) | other results
1 | CCN(CC)CCNC(=O)c1cc(Cl)c(N)cc1OCC(C)O (stereo not given) | < 6.00 | > 40 | > 3 | 0 | 100 |  | 1 |  | 4.5 | 36 | 86 | > 40 | 68 | 3 | 
2 | CCN(CC)CCNC(=O)c1cc(Cl)c(N)cc1OCC(=O)C(C)C | < 6.00 | > 40 | > 3 |  |  |  |  |  | 4 | 44 |  | > 40 | 44 | 3 | 
3 | CCN(CC)CCNC(=O)c1cc(Cl)c(N)cc1OC1CCCCC1=O (stereo not given) | < 6.00 | > 40 | > 3 | 0 | 100 | 62 | 0 | 2.7 |  |  | 100 | > 40 | 88 | 1.5 | 
4 | CCN(CC)CCNC(=O)c1cc(Cl)c(N)cc1OCCOCCOC | < 6.00 | > 40 | > 3 |  |  |  | 1.7 |  | 4.3 | 39 | 76 | > 40 |  |  | 
5 | CCC(=O)COc1cc(N)c(Cl)cc1C(=O)NCCN(CC)CC | < 6.00 | > 40 | > 3 | 0 | 100 | 0 | 0.7 | 7.3 |  |  | 90 | > 40 |  | 3 | 
6 | CCN(CC)CCNC(=O)c1cc(Cl)c(N)cc1OC1CCCC1=O (stereo not given) | < 6.00 | > 40 | > 3 |  | 87 |  |  |  | 5.7 | 21 |  | > 40 |  |  | 
7 | CCCC(=O)COc1cc(N)c(Cl)cc1C(=O)NCCN(CC)CC | < 6.00 | > 40 | > 3 |  |  |  |  |  | 0.7 | 90 |  | > 40 | 84 | 2 | 
8 | CCN(CC)CCN1C(=O)c2cc(Cl)c(N)cc2OC(C)=C1C | < 6.00 | > 40 | > 3 |  |  |  |  |  |  |  |  | > 40 | 37 | 7.5 | Protection (Mustela putorius furo [6]; 0.3 mg/kg): 95% and 67%
9 | CCN(CC)CCNC(=O)c1cc(Cl)c(N)cc1OC[C@@H](C)O (stereo in doubt; 8f) | < 6.00 |  |  |  |  | 0 |  | 8 |  |  |  |  |  |  | Emetic episodes (Canis familiaris [15]; 0.3 mg/kg): 2; Emetic episodes (Canis familiaris [3]; 1 mg/kg): 0; Protection (Canis familiaris [4]; 1 mg/kg): 100%; Emetic episodes (Mustela putorius furo [9]; 1 mg/kg): 5.7; Protection (Mustela putorius furo [10]; 1 mg/kg): 22%
10 | CCN(CC)CCNC(=O)c1cc(Cl)c(N)cc1OC(C)C(C)O (stereo in doubt; 8g,h) | < 6.00 |  |  |  |  |  |  |  |  |  |  |  |  |  | Protection (Canis familiaris [14]; 0.3 mg/kg): 96%; Emetic episodes (Canis familiaris [15]; 0.3 mg/kg): 0.5; Emetic episodes (Mustela putorius furo [7]; 3 mg/kg): 1.3; Emetic episodes (Mustela putorius furo [9]; 1 mg/kg): 1.7; Protection (Mustela putorius furo [10]; 1 mg/kg): 75%; Protection (Mustela putorius furo [11]; 3 mg/kg): 80%
11 | CCN(CC)CCNC(=O)c1cc(Cl)c(N)cc1OCC(C)=O | < 6.00 | > 40 | > 3 | 1.5 | 92 | 44 | 0.7 | 4 | 4.5 | 38 | 90 | > 40 | 60 | 5 | Emetic episodes (Canis familiaris [2]): 0.5; Protection (Canis familiaris [5]): 96%
12 | CCCOc1cc(N)c(Cl)cc1C(=O)NCCN(CC)CC | < 6.00 | > 40 | > 3 |  |  |  | 2 |  |  |  | 70 | > 40 |  |  | Emetic episodes (Canis familiaris [2]): 8; Protection (Canis familiaris [5]): 40%

Continued, in another order:

Row | pIC50 (D(2) dopamine receptor) | ED50 [12] [mg/kg] | SMILES | ED50 [1] [mg/kg] | Emetic episodes (Canis familiaris [3]) | Protection (Canis familiaris [4]) [%] | Protection (Mustela putorius furo [6]) [%] | Emetic episodes (Mustela putorius furo [7]) | Emetic episodes (Mustela putorius furo [8]) | Emetic episodes (Mustela putorius furo [9]) | Protection (Mustela putorius furo [10]) [%] | Protection (Mustela putorius furo [11]) [%] | ED50 [13] [mg/kg] | Protection (Canis familiaris [14]) [%] | Emetic episodes (Canis familiaris [15]) | other results
13 | < 6.00 | > 40 | C=CCOc1cc(N)c(Cl)cc1C(=O)NCCN(CC)CC | > 1 | 3.5 | 72 | 30 | 0.3 | 4.7 | 3 | 56 | 95 | > 40 |  |  | Emetic episodes (Canis familiaris [2]): 1; Protection (Canis familiaris [5]): 90%
14 | < 6.00 | > 40 | CCN(CC)CCNC(=O)c1cc(Cl)c(N)cc1OC1CCCC[C@H]1OC (stereo not given in full) | > 3 | 0 | 100 | 77 | 1.3 | 3.7 | 1.7 | 49 | 82 | > 40 | 70 | 3.5 | 
15 | < 6.00 | > 40 | CCN(CC)CCNC(=O)c1cc(Cl)c(N)cc1OC1CCCC[C@@H]1OC (stereo not given in full) | > 3 | 10 | 15 | 42 | 0.7 | 4.3 | 2.3 | 69 | 91 | > 40 |  |  | 
16 | < 6.00 | > 40 | CCN(CC)CCNC(=O)c1cc(Cl)c(N)cc1OC/C(C)=N/OC |  |  |  |  | 0.7 |  |  |  | 90 | > 40 |  |  | Emetic episodes (Canis familiaris [2]): 3.5; Protection (Canis familiaris [5]): 71%
17 | < 6.00 | > 40 | CCN(CC)CCNC(=O)c1cc(Cl)c(N)cc1OC1CCCC[C@H]1O (stereo not given in full) |  | 0 | 100 |  | 2.7 |  |  |  | 64 | > 40 | 64 | 4.5 | 
18 | < 6.00 | > 40 | C=C(C)COc1cc(N)c(Cl)cc1C(=O)NCCN(CC)CC | > 3 |  |  |  | 2.3 |  |  |  | 70 | > 40 |  |  | Emetic episodes (Canis familiaris [16]): 4; Protection (Canis familiaris [17]): 68%
19 | < 6.00 | > 40 | CCN(CC)CC/N=C(\NOC)c1cc(Cl)c(N)cc1OC | > 1 |  |  |  | 8.3 |  |  |  | 0 | > 40 |  |  | Emetic episodes (Canis familiaris [2]): 8.5; Protection (Canis familiaris [5]): 34%
20 | < 6.00 | > 40 | CCC(Oc1cc(N)c(Cl)cc1C(=O)NCCN(CC)CC)C(C)=O (stereo not given) | > 3 | 0.5 | 96 |  |  |  | 2.3 | 68 |  | > 40 |  | 3 | 
21 | < 6.00 | > 40 | CCN(CC)CCNC(=O)c1cc(Cl)c(N)cc1OCCC(C)O (stereo not given) | > 3 |  |  |  |  |  | 2 | 73 |  | > 40 | 32 | 8 | 
22 | < 6.00 |  | CCN(CC)CCNC(=O)c1cc(Cl)c(N)cc1OC(C)C(C)O (stereo in doubt; 8h) |  | 3 | 75 |  |  |  |  |  |  |  |  |  | Protection (Canis familiaris [14]; 0.3 mg/kg): 60%; Emetic episodes (Canis familiaris [15]; 0.3 mg/kg): 4.5; Protection (Mustela putorius furo [6]; 0.3 mg/kg): 37%; Emetic episodes (Mustela putorius furo [7]; 3 mg/kg): 0.3; Emetic episodes (Mustela putorius furo [8]; 0.3 mg/kg): 4.7; Emetic episodes (Mustela putorius furo [9]; 1 mg/kg): 2.3; Protection (Mustela putorius furo [10]; 1 mg/kg): 68%; Protection (Mustela putorius furo [11]; 3 mg/kg): 95%
23 | < 6.00 | > 40 | CCC(=O)C(C)Oc1cc(N)c(Cl)cc1C(=O)NCCN(CC)CC (stereo not given) | > 3 |  |  |  |  |  | 1.3 | 82 |  | > 40 | 84 | 2 | 
